From ChEMBL document CHEMBL1123298, “Novel 1,3-bis(aryloxy)propanes as leukotriene D4 antagonists” (1986)

System: Cavia porcellus
Assay: In vivo antagonistic activity against leukotriene D4 (LTD4) in guinea pig lung
Type: functional
Conditions: read-out: ID50 (the source's name)
Summary of the method: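 Drug in propylene glycol given iv 10 min before LTD4 400 ng/kg iv; controls received solvent. Lung overflow volume read at 5 min; ID50 by inverse prediction, common-slope parallel line assay, 3-fold doses, 2–6 animals/dose.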

Structure (SMILES) | ED50 [mg/kg]
CCCc1c(NC(=O)C(=O)OCC)cccc1OCC(O)COc1ccc(C(C)=O)c(O)c1CCC (stereo not given) | 2.6
CCCc1c(OCC(O)COc2cccc(NC(=O)C(=O)OCC(C)(C)C)c2C#N)ccc(C(C)=O)c1O (stereo not given) | 0.461
CCCc1c(OCCCOc2cccc(NC(=O)C(=O)OCC)c2)ccc(C(C)=O)c1O | 1.09
CCCc1c(OCC(O)COc2cccc(NC(=O)CC(=O)OCC)c2C#N)ccc(C(C)=O)c1O (stereo not given) | 0.64
CCCc1c(OCCCOc2cccc(NC(=O)C(=O)OCC)c2C#N)ccc(C(C)=O)c1O | 0.342
CCCc1c(OCCCOc2cccc(NC(=O)CCC(=O)OCC)c2C#N)ccc(C(C)=O)c1O | 1.77
CCCc1c(OCC(O)COc2cccc(NC(=O)C(=O)OCC)c2C#N)ccc(C(C)=O)c1O (stereo not given) | 0.113
CCCc1c(OCC(O)COc2cccc(NC(=O)C(=O)O)c2C#N)ccc(C(C)=O)c1O (stereo not given) | 1.8
CCCc1c(OCCCOc2cccc(NC(=O)CCC(=O)OCC)c2)ccc(C(C)=O)c1O | 1.28
CCCc1c(OCC(O)COc2ccc3c(=O)cc(C(=O)[O-])oc3c2CCC)ccc(C(C)=O)c1O.[Na+] (stereo not given) [FPL-55712 SODIUM SALT] | 0.153
